From ChEMBL document CHEMBL3407343, “Functionalized tetrahydro-1H-pyrido[4,3-b]indoles: a novel chemotype with Sirtuin 2 inhibitory activity” (Eur J Med Chem, 2015)
Converted amounts (≈) assume the structure as drawn. The source made the active and inactive calls. The rule behind the calls is not given here.

Columns and labels:
[1] = molecular target: T1, NAD-dependent protein deacetylase sirtuin-1 (Homo sapiens) (UniProt Q96EB6); assay: Inhibition of human recombinant SIRT1 assessed as deacetylation of N-acetyl lysine residue in p53 (317 to 320) at 10 uM after 30 mins by luciferase-mediated luminescence assay relative to control
T1 sequence (whole entry): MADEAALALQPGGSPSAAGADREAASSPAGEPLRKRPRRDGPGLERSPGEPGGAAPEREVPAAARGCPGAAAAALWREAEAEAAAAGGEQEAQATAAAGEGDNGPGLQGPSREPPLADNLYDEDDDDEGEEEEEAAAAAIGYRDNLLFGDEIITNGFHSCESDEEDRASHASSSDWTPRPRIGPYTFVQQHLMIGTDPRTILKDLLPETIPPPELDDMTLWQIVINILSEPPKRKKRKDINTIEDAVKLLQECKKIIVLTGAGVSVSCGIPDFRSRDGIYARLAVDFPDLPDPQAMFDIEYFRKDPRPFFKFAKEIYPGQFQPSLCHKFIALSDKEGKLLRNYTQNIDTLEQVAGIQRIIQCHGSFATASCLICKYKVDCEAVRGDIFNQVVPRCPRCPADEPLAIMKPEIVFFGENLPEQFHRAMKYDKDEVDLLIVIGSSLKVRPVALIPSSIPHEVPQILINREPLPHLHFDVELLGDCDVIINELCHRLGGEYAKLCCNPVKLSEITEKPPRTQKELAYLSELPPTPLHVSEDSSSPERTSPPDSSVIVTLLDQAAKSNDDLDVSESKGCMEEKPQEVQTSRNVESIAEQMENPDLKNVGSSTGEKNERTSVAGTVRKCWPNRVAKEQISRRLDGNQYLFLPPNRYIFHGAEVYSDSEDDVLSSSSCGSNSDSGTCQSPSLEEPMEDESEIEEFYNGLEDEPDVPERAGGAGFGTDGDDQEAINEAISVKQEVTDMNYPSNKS
Method in brief: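 Recombinant human SIRT1 at 0.1 unit/well, with the enzyme amount chosen from the mid-linear range of a signal-to-noise titration, in Sirt-Glo buffer. Serially diluted inhibitor in DMSO covers a 10^3-fold range, with 2.5% DMSO final. The single-point screen is at a fixed 10 µM. Enzyme and inhibitor were agitated 30 min at 25 °C, then Sirt-Glo reagent added and shaken another 30 min at 25 °C before luminescence was read. Activity is % of the enzyme-only control after blank subtraction. IC50 comes from a sigmoidal fit of % activity against log concentration, run in triplicate across ≥2 independent experiments.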

[2] = molecular target: T2, NAD-dependent protein deacetylase sirtuin-1 (Homo sapiens, UniProt Q96EB6); assay: Inhibition of human recombinant SIRT1 assessed as deacetylation of N-acetyl lysine residue in p53 (317 to 320) after 30 mins by luciferase-mediated luminescence assay
T2 sequence (Q96EB6 whole entry): T1 sequence (whole entry)

[3] = Self-aggregation of the compound in PBS assessed as derived light scattering count rate at 10 uM at pH 7.4 (reference value: 15.5 +/- 0.4 kilocount/sec); type: physicochemical; conditions: buffer, pH 7.4, 10 µM
[4] = Self-aggregation of the compound in PBS assessed as derived light scattering count rate at 1 uM at pH 7.4 (reference value: 15.5 +/- 0.4 kilocount/sec); type: physicochemical; conditions: buffer, pH 7.4, 1 µM
[5] = molecular target: T3, NAD-dependent protein deacetylase sirtuin-2 (Homo sapiens, UniProt Q8IXJ6); assay: Inhibition of human recombinant SIRT2 assessed as deacetylation of N-acetyl lysine residue in p53 (317 to 320) after 30 mins by luciferase-mediated luminescence assay
T3 sequence (Q8IXJ6 whole entry): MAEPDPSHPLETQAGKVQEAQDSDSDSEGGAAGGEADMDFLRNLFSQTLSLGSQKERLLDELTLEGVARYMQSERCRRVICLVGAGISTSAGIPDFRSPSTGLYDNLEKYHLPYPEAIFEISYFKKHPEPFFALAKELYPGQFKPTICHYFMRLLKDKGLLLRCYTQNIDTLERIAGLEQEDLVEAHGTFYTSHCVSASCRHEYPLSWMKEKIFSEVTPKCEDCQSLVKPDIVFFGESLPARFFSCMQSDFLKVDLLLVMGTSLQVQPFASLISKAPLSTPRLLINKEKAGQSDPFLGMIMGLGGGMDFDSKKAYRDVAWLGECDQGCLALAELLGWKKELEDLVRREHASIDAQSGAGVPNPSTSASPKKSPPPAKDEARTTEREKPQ

[6] = organism: Homo sapiens; assay: Selectivity ratio of IC50 for human recombinant SIRT1 to IC50 for human recombinant SIRT2
[7] = Solubility of the compound in phosphate buffer at pH 7.4 at 25 degC by turbimetric method; type: physicochemical
Method in brief: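 Turbidimetric solubility. Compound from DMSO stock was added to phosphate buffer pH 7.4 at 1–50 µM final, with 1% v/v DMSO. Plate shaken 30 min at 25 °C and absorbance read at 620 nm. Solubility is assigned to the concentration range where absorbance rises two-fold or more, from 3 separate determinations.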

[8] = organism: Homo sapiens; assay: Inhibition of protease (unknown origin) using deacetylated peptide as substrate assessed as luminescence at 10 uM after 30 mins relative to control; set-up: scale not given: the % may be the effect or the level left
Method in brief: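 Counter-screen without sirtuin: compound from DMSO stock diluted in Sirt-Glo buffer, then Sirt-Glo reagent added carrying non-acetylated control peptide. DMSO was 2.5% v/v. Mixed by shaking 30 min at 25 °C, then luminescence read. Result is % of control (peptide plus reagent in vehicle) after subtracting the vehicle-only blank.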

[9] = Self-aggregation of the compound in PBS assessed as derived light scattering count rate at 250 uM at pH 7.4 (reference value: 15.5 +/- 0.4 kilocount/sec); type: physicochemical; conditions: buffer, pH 7.4, 250 µM
[10] = Self-aggregation activity of the compound in PBS assessed as derived light scattering count rate at 25 uM at pH 7.4 (reference value: 15.5 +/- 0.4 kilocount/sec); type: physicochemical; conditions: buffer, pH 7.4, 25 µM
[11] = Cytotoxicity against human IMR90 cells assessed as cell viability after 72 hrs by MTS assay; type: cell-based; conditions: IMR-90, 72 h

With `CCCCCCCCn1c2c(c3cc(-c4ccnc(F)c4)ccc31)CN(C(N)=O)CC2` the inhibition [1] was “inactive”.
With `CCCCCCCCn1c2c(c3cc(-c4cnc(N)nc4)ccc31)CN(C(C)C)CC2` the IC50 [2] was 56 µM, the Activity [3] was 137 kC/sec and the Activity [4] was 16.8 kC/sec. The inhibition [1] was 15.3% and the IC50 [5] was 20 µM.
`CCCCCCCCn1c2c(c3cc(-c4cccc(C)c4)ccc31)CNCC2` gave an IC50 [2] of 20 µM, an inhibition [1] of 5.1% and a Ratio IC50 [6] of 2. It also gave an IC50 [5] of 10.1 µM.
`CCCCCCCCn1c2c(c3cc(-c4cccc(C)c4)ccc31)CN(C)CC2` gave an IC50 [2] of 21 µM, an Activity [3] of 178 kC/sec and an Activity [4] of 17.9 kC/sec. It also gave a solubility kinetic [7] of 3.1 µM (≈ 1.2 µg/mL), an inhibition [1] of 66.4% and an IC50 [5] of 6.2 µM. For the same compound, the Activity [8] was 98.6%.
`CCCCCCCCn1c2c(c3cc(-c4ccc(S(C)(=O)=O)cc4)ccc31)CN(C)CC2` gave an IC50 [2] of over 250 µM, an Activity [3] of 130.7 kC/sec and an Activity [4] of 17 kC/sec. It also gave a solubility kinetic [7] of 3.1 µM (≈ 1.4 µg/mL), an inhibition [1] of 12.8% and a Ratio IC50 [6] of over 40. The IC50 [5] was 6 µM and the Activity [8] was 97.8%.
For `CCCCCCCCn1c2c(c3cc(-c4cccc(C)c4)ccc31)CN(Cc1ccc(O)cc1)CC2`, the inhibition [1] was “inactive”.
Work on `Cc1cccc(-c2ccc3[nH]c4c(c3c2)CN(C)CC4)c1` yielded an IC50 [5] of 83 µM.
With `CCCCn1c2c(c3cc(-c4cccc(C)c4)ccc31)CNCC2` the inhibition [1] was “inactive” and the IC50 [5] was 96 µM.
With `CN1CCc2[nH]c3ccc(-c4ccc(S(C)(=O)=O)cc4)cc3c2C1` the IC50 [5] was over 250 µM.
For `CCCCCCCCn1c2c(c3cc(-c4cnc(N)nc4)ccc31)CN(CCO)CC2`, the inhibition [1] was “inactive”.
For `CN1CCc2[nH]c3ccc(-c4cnc(N)nc4)cc3c2C1`, the IC50 [5] was over 250 µM.
For `CCCCCCCCn1c2c(c3cc(-c4cnc(N)nc4)ccc31)CN(CC)CC2`, the inhibition [1] was “inactive”.
Work on `CCCCCCCCn1c2c(c3cc(-c4cccc(C)c4)ccc31)CN(Cc1ccccc1)CC2` yielded an IC50 [2] of over 100 µM, an Activity [3] of 769 kC/sec and an Activity [4] of 32 kC/sec. For the same compound, the inhibition [1] was under 5%, the IC50 [5] was 8.2 µM and the Activity [8] was 99%.
In the case of `CCCCCCCCn1c2c(c3cc(-c4cnc(N)nc4)ccc31)CN(C(N)=O)CC2`, the IC50 [2] is reported as 63 µM, the inhibition [1] is reported as “inactive” and the IC50 [5] is reported as 14 µM.
`CCCCCCCCn1c2c(c3cc(-c4cccc(C)c4)ccc31)CN(C(C)C)CC2` showed an IC50 [2] of 26 µM, an Activity [3] of 558 kC/sec and an Activity [4] of 27 kC/sec. For the same compound, the solubility kinetic [7] was 1.6 µM (≈ 0.667 µg/mL), the inhibition [1] was 2.4% and the IC50 [5] was 11.2 µM. It also gave an Activity [8] of 100%.
With `CC(C)=CCn1c2c(c3cc(-c4cccc(C)c4)ccc31)CN(Cc1ccc(O)cc1)CC2` the inhibition [1] was “inactive”.
Compound `O=C(OCc1ccccc1)c1ccccc1` [BENZYL BENZOATE] has an Activity [9] of 1148 kC/sec and an Activity [10] of 76 kC/sec.
`CCCCCCCCn1c2c(c3cc(-c4ccc(S(C)(=O)=O)cc4)ccc31)CN(C(N)=O)CC2` showed an IC50 [2] of 28 µM, an Activity [3] of 29 kC/sec and an IC50 [11] of 14.5 µM. It also gave an Activity [4] of 15.6 kC/sec, a solubility kinetic [7] of 1.6 µM (≈ 0.771 µg/mL) and an inhibition [1] of 51.8%. The IC50 [5] was 4 µM and the Activity [8] was 98.6%.
`Cc1cccc(-c2ccc3[nH]c4c(c3c2)CNCC4)c1` gave an IC50 [5] of 100 µM.
For `CCCCCCCCn1c2c(c3cc(-c4cccc(C)c4)ccc31)CN(C(N)=O)CC2`, the IC50 [2] was over 100 µM, the Activity [3] was 541 kC/sec and the Activity [4] was 19 kC/sec. For the same compound, the inhibition [1] was “inactive”, the IC50 [5] was 7.8 µM and the Activity [8] was 97.1%.
For `CCCCCCCCn1c2c(c3cc(-c4cnc(N)nc4)ccc31)CN(S(C)(=O)=O)CC2`, the inhibition [1] was “inactive”.
For `CCCCCCCCn1c2c(c3cc(F)ccc31)CN(Cc1ccc(O)cc1)CC2`, the inhibition [1] was “inactive”.
For `CCCCCCCCn1c2c(c3cc(-c4cccc(C)c4)ccc31)CN(C(=O)OCC)CC2`, the inhibition [1] was “inactive”.
Compound `CCCCCCCCn1c2c(c3cc(-c4cnc(N)nc4)ccc31)CN(C)CC2` has an IC50 [2] of over 100 µM, an Activity [3] of 24 kC/sec and an Activity [4] of 15.8 kC/sec. For the same compound, the inhibition [1] was “inactive”, the IC50 [5] was 17.9 µM and the Activity [8] was 98.7%.
In the case of `CCCCn1c2c(c3cc(-c4cnc(N)nc4)ccc31)CNCC2`, the inhibition [1] is reported as “inactive” and the IC50 [5] is reported as over 100 µM.
In the case of `CCCCCCCCn1c2c(c3cc(F)ccc31)CN(C)CC2`, the inhibition [1] is reported as “inactive”.
`CCCCCCCCn1c2c(c3cc(-c4ccnc(F)c4)ccc31)CNCC2` showed an inhibition [1] of 1.1%.
With `CCCCn1c2c(c3cc(-c4ccc(S(C)(=O)=O)cc4)ccc31)CNCC2` the inhibition [1] was “inactive”, the IC50 [5] was 20 µM and the Activity [8] was 98.6%.
With `CCCCCCCCn1c2c(c3cc(-c4cnc(N)nc4)ccc31)CNCC2` the IC50 [2] was 38 µM, the Activity [3] was 137 kC/sec and the Activity [4] was 16.1 kC/sec. It also gave a solubility kinetic [7] of 6.3 µM (≈ 2.38 µg/mL), an inhibition [1] of 2.4% and an IC50 [5] of 11.8 µM. The Activity [8] was 96.3%.
With `CCCCCCCCn1c2c(c3cc(-c4cnc(N)nc4)ccc31)CN(C(=O)OCC)CC2` the inhibition [1] was “inactive”.
